Measurements reported in ChEMBL document CHEMBL2429711, “[(11)C]MK-4232: The First Positron Emission Tomography Tracer for the Calcitonin Gene-Related Peptide Receptor” (ACS Med Chem Lett, 2013).

Legend:
[1] = molecular target: T1, Calcitonin gene-related peptide type 1 receptor (Homo sapiens, UniProt O60894+Q16602); assay: Antagonist activity at CGRP receptor (unknown origin) by cell based cAMP assay in presence of human serum; format: functional
How it was run: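 cAMP functional antagonism measured with 50% human serum added.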

[2] = Apparent passive permeability across pig LLC-PK1 cells; format: ADME, cell-based, Sus scrofa
How it was run: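 Permeability measured in control LLC-PK1 cells.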

[3] = Drug uptake in iv dosed rhesus monkey white matter after 80 mins; format: ADME, organism-based, Macaca mulatta; conditions: in vivo
How it was run: (§1)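 Anesthetized rhesus monkeys given [11C]-tracer i.v.; PET specific uptake value (SUV) read in cerebellum or white matter at 80 min postdose.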

[4] = Ratio of AUC in rhesus monkey CSF to AUC in rhesus monkey plasma; format: ADME, Macaca mulatta
How it was run: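 Cisterna magna-ported rhesus monkeys dosed; CSF AUC divided by plasma AUC.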

[5] = molecular target: T1, Calcitonin gene-related peptide type 1 receptor; assay: Displacement of [125I]-hCGRP from human CGRP receptor expressed in HEK293 cells; format: cell-based
How it was run: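 Ki for inhibition of 125I-hCGRP binding; membranes from HEK293 cells stably expressing human CLR/RAMP1; replicate number given per value.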

[6] = Drug uptake in iv dosed rhesus monkey cerebellum after 80 mins; format: ADME, organism-based, Macaca mulatta; conditions: in vivo; how it was run: as §1
[7] = tested on: CGRP receptor (Macaca mulatta); assay: Ratio of drug uptake in iv dosed rhesus monkey cerebellum to drug uptake in iv dosed rhesus monkey white matter; conditions: in vivo
MDR1 (ABCB1) = MDR1 (ABCB1) (Homo sapiens, UniProt P08183); assay: Efflux ratio of human MDR1-mediated drug transport from basolateral to apical side over apical to basolateral side in pig LLC cells expressing human MDR1 at 5 uM; format: ADME, cell-based; conditions: LLC-PK1
How it was run: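 P-gp transport ratio BA/AB in LLC-MDR1 cells, test compound at 5 μM.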

[8] = Lipophilicity, log D of the compound at pH 7.0 by HPLC analysis; format: physicochemical; conditions: buffer
How it was run: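 logD measured by HPLC at pH 7.0.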

[9] = molecular target: Calcitonin gene-related peptide type 1 receptor (Homo sapiens) (UniProt Q16602); assay: Ratio of IC50 for CGRP receptor (unknown origin) to IC50 for CGRP receptor (unknown origin) in presence of human serum
[10] = molecular target: T1, Calcitonin gene-related peptide type 1 receptor; assay: Antagonist activity at CGRP receptor (unknown origin) by cell based cAMP assay; format: functional
[11] = Fraction unbound in monkey plasma by equillibrium dialysis method; format: ADME, cell-free, Macaca mulatta; conditions: rhesus monkey
How it was run: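 Plasma unbound fraction by equilibrium dialysis.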

[12] = Binding affinity to rhesus monkey CGRP receptor by radioligand binding assay; parameters: species or system Macaca mulatta
Macaca mulatta = organism: Macaca mulatta; assay: Binding affinity to rhesus monkey cerebellum CGRP receptor; format: tissue-based
[13] = molecular target: Calcitonin gene-related peptide type 1 receptor (Homo sapiens) (UniProt Q16602); assay: Ratio of Bmax to Ki for human CGRP receptor expressed in HEK293 cells; format: cell-based
[14] = Fraction unbound in rhesus monkey CSF; format: ADME, Macaca mulatta, Cerebrospinal fluid

MDR1 (ABCB1), sequence (P08183 whole entry): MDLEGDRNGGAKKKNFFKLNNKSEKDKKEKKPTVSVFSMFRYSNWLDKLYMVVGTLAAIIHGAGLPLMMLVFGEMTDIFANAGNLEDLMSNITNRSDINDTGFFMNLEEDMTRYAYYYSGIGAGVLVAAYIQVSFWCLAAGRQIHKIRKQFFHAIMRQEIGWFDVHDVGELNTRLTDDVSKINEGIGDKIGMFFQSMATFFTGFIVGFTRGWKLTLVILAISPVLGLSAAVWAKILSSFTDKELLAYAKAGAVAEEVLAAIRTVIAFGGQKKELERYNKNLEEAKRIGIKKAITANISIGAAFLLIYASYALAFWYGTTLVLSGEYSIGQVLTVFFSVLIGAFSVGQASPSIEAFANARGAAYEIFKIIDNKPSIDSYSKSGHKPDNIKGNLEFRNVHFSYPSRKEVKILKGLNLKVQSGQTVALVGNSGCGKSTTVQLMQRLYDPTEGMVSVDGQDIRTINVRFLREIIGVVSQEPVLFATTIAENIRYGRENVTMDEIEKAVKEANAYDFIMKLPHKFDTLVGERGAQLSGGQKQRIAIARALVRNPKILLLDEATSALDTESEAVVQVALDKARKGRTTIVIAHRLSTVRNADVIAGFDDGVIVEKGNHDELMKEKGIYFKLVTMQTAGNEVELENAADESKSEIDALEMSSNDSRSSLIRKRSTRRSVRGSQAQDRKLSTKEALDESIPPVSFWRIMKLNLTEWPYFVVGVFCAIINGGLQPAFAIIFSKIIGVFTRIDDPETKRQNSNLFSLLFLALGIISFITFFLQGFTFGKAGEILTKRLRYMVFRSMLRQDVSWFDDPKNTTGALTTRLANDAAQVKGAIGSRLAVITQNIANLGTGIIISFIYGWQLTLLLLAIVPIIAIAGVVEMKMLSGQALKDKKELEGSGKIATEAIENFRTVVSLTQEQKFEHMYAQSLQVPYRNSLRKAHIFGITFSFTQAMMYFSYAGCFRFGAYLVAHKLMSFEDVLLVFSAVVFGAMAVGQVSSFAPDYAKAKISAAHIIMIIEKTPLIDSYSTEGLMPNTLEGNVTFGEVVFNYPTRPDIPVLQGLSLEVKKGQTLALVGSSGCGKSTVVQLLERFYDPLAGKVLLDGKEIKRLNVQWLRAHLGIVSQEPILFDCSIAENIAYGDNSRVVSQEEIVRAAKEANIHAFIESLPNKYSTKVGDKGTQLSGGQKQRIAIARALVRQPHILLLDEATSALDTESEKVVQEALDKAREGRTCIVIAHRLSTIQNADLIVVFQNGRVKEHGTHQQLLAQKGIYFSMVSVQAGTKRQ
T1 sequence (Q16602 whole entry, one chain of several): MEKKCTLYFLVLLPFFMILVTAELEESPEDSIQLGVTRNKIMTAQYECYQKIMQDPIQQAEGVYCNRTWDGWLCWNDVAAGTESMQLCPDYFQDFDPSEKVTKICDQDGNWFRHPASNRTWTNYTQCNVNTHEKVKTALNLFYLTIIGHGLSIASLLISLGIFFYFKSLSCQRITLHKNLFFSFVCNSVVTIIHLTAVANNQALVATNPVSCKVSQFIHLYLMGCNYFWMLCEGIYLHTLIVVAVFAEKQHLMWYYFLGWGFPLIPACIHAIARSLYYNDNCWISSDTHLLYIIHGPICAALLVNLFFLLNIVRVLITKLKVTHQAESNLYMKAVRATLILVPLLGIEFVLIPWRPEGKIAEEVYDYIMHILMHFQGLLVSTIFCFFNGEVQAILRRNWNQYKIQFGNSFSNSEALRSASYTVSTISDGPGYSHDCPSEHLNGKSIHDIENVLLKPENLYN
Calcitonin gene-related peptide type 1 receptor (Homo sapiens), sequence (Q16602 whole entry): as the sequence (Q16602 whole entry, one chain of several) above

SMILES	IC50 [1]	Papp [2]	SUV [3]	Ratio AUC [4]	Ki [5]	SUV [6]	Ratio [7]	efflux ratio at 5 µM (MDR1 (ABCB1))	logD [8]	Ratio IC50 [9]	IC50 [10]	fraction unbound [11]	Ki [12]	Bmax (Macaca mulatta)	Ratio [13]	fraction unbound [14]
CN1C[C@@](C)(c2cc(F)cc(F)c2)N(CC(=O)Nc2ccc3c(c2)C[C@@]2(C3)C(=O)Nc3ncccc32)C(=O)C12CCCC2	0.39 nM	25 ×10⁻⁶ cm/s	0.9	3.12%	0.046 nM	1.7	2	1.7	3.39	4	0.097 nM	0.043	0.033 nM			
C[C@@]1(c2cc(F)cc(F)c2)CNC2(CCCC2)C(=O)N1CC(=O)Nc1ccc2c(c1)C[C@@]1(C2)C(=O)Nc2ncccc21				6.61%				9.3								
CN1C[C@@](C)(c2cc(F)cc(F)c2)N(C/C=C/c2cnc3c(c2)C[C@@]2(C3)C(=O)Nc3ncccc32)C(=O)C12CCCC2		21 ×10⁻⁶ cm/s	0.7		0.021 nM	1.2	1.7	2	3.36			0.051				
CN1C[C@@](C)(c2cc(F)cc(F)c2)N(CC(=O)Nc2cnc3c(c2)C[C@@]2(C3)C(=O)Nc3ncccc32)C(=O)C12CCCC2					0.017 nM			14								
CC1(C)NC[C@@](C)(c2cc(F)cc(F)c2)N(CC(=O)Nc2ccc3c(c2)C[C@@]2(C3)C(=O)Nc3ncccc32)C1=O					0.11 nM			20				0.333				
O=C(CN1C(=O)C2(CCCC2)NC[C@H]1c1cc(F)cc(F)c1)Nc1ccc2c(c1)C[C@@]1(C2)C(=O)Nc2ncccc21 [MK3207]		28 ×10⁻⁶ cm/s		2.9%				25	2.35					24 nM	> 1000	
CC1(C)NC[C@@H](c2cc(F)cc(F)c2)N(CC(=O)Nc2ccc3c(c2)C[C@@]2(C3)C(=O)Nc3ncccc32)C1=O				4.35%	0.034 nM			33				0.429				0.1
CN1C[C@@](C)(c2cc(F)cc(F)c2)N(CCCc2ccc3c(c2)C[C@@]2(C3)C(=O)Nc3ncccc32)C(=O)C12CCCC2			0.6		0.5 nM	0.8	1.3		4.33			0.002				
CN1C[C@@H](c2cc(F)cc(F)c2)N(CC(=O)Nc2ccc3c(c2)C[C@@]2(C3)C(=O)Nc3ncccc32)C(=O)C1(C)C		27 ×10⁻⁶ cm/s	0.5		0.022 nM	0.7						0.205				
CN1C[C@@](C)(c2cc(F)cc(F)c2)N(CCCc2cnc3c(c2)C[C@@]2(C3)C(=O)Nc3ncccc32)C(=O)C12CCCC2		23 ×10⁻⁶ cm/s	0.6		0.045 nM	1	1.7	1.8	3.16			0.061				
CN1C[C@@](C)(c2cc(F)cc(F)c2)N(CC#Cc2ccc3c(c2)C[C@@]2(C3)C(=O)Nc3ncccc32)C(=O)C12CCCC2			0.7	0.99%	0.11 nM	1.1	1.6		4.11			0.008				
CN1C[C@@](C)(c2cc(F)cc(F)c2)N(C/C=C/c2ccc3c(c2)C[C@@]2(C3)C(=O)Nc3ncccc32)C(=O)C12CCCC2			0.7	0.53%	0.094 nM	1	1.4		4.15			0.002				
O=C(N[C@@H]1CC[C@@H](c2cccc(F)c2F)CN(CC(F)(F)F)C1=O)N1CCC(n2c(=O)[nH]c3ncccc32)CC1 [TELCAGEPANT]				1.3%				24				0.038				
CN1C[C@@](C)(c2cc(F)cc(F)c2)N(CC#Cc2cnc3c(c2)C[C@@]2(C3)C(=O)Nc3ncccc32)C(=O)C12CCCC2		17 ×10⁻⁶ cm/s	0.7	2.64%	0.019 nM	1.3	1.9	1.5	3.41			0.031				
CN1C[C@@](C)(c2cc(F)cc(F)c2)N(CC(=O)Nc2ccc3c(c2)C[C@@]2(C3)C(=O)Nc3ncccc32)C(=O)C1(C)C		29 ×10⁻⁶ cm/s	0.7	4.79%	0.056 nM	1.2	1.7	2.8				0.117				0.4
